Consider 17 molecules from ChEMBL document CHEMBL1136765, “1,3-dioxolane-based ligands as a novel class of alpha1-adrenoceptor antagonists” (J Med Chem, 2003).

The structures appear in SMILES notation.

In assay [1] the target is T1, Alpha-1D adrenergic receptor (Rattus norvegicus, UniProt P23944).
T1 sequence (P23944 whole entry): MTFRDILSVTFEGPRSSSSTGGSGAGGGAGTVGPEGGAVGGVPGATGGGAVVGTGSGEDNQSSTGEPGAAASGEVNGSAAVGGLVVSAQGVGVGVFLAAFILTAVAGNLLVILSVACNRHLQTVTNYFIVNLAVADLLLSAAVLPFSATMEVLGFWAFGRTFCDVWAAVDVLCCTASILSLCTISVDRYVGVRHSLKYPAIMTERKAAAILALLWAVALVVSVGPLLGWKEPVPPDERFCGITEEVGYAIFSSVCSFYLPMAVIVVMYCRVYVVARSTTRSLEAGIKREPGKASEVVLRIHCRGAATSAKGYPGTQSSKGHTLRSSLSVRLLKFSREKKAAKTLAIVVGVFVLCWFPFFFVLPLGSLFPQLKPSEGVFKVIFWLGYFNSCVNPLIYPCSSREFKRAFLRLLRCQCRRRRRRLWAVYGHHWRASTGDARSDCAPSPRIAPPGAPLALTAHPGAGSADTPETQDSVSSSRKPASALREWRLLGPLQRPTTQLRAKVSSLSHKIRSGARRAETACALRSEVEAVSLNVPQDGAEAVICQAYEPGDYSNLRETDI
The experiment in a line: Antagonistic activity against (-)-noradrenaline-induced contraction of rat thoracic aorta (Alpha-1D adrenergic receptor). Type of assay: functional, tissue-based. To be noted: read-out: pA2 (converted). The procedure, abridged: (§1)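 Endothelium-denuded rat thoracic aorta strips (denudation confirmed by no 100 µM acetylcholine relaxation after 1 µM noradrenaline) in Tyrode, 1 g tension, ≥2 h equilibration. Cumulative (-)-noradrenaline curves at 1 h intervals; third as control, antagonist 30 min before fourth.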

For assay [2], the target named is T2, Alpha-1B adrenergic receptor (Rattus norvegicus) (UniProt P15823).
T2 sequence (whole entry): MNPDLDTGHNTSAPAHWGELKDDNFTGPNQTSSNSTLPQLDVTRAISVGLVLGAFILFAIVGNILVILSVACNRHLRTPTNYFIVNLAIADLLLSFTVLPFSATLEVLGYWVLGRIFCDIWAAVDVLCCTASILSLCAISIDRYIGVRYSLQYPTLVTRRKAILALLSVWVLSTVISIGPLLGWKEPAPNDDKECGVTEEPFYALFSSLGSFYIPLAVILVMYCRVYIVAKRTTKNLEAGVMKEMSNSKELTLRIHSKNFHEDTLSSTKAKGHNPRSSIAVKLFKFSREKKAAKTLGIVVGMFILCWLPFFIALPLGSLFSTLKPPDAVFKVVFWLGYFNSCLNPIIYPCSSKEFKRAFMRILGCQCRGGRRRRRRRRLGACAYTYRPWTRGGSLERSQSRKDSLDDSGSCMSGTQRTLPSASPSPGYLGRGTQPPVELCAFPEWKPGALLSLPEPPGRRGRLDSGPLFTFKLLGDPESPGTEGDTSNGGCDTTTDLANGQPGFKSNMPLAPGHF
Put plainly: Inhibition of (-)-phenylephrine-induced contraction of rat spleen (Alpha-1B adrenergic receptor ). Type of assay: functional, tissue-based. The procedure, abridged: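 Rat spleen strips in buffer containing 4 µM propranolol to block β-adrenoceptors, 1 g resting tension, 2 h equilibration. Isometric cumulative phenylephrine curves at 30 min intervals; first discarded, second control.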

The target of assay [3] is T3, Alpha-1A adrenergic receptor (Rattus norvegicus) (UniProt P43140).
T3 sequence (whole entry): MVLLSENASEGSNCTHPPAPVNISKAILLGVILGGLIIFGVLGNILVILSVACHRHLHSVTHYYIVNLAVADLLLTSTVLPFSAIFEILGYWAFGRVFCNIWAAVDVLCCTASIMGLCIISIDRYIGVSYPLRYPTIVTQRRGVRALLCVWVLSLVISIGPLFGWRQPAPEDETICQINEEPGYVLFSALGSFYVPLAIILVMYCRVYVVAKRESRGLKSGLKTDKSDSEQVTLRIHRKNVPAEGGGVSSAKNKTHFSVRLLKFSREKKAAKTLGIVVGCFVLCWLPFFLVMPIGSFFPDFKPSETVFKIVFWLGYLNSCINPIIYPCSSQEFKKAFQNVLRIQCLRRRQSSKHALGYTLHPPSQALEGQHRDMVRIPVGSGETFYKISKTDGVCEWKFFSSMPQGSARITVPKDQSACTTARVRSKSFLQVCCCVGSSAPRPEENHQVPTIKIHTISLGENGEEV
The experiment in a line: Inhibition of (-)-noradrenaline-induced contraction of rat prostatic vas deferens (alpha1A receptor). The class given is functional. The procedure, abridged: (§2)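 Rat prostatic vas deferens portion equilibrated 60 min, washed every 15 min, primed twice with 10 µM noradrenaline, re-equilibrated 60 min; control noradrenaline concentration-response curve, then antagonist 30 min before repeat curve.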

Assay [4] can be described thus: Selectivity given as ratio of pKb value against Alpha-1D receptor to pKb value against Alpha-1B receptor in rat. Type of assay: functional.
The target in assay [5] is Alpha adrenergic receptor 1A and 1B (Rattus norvegicus) (UniProt P15823+P43140). The experiment in a line: Selectivity given as ratio of pKb value against alpha1A receptor to pKb value against alpha-1B receptor in rat. The class given is functional.
Assay [6] has as its target Alpha adrenergic receptor 1A and 1D (Rattus norvegicus) (UniProt P23944+P43140). The experiment in a line: Selectivity given as ratio of pKb value against Alpha-1D receptor to pKb value against alpha1A receptor in rat. The class given is functional.
The target in assay [7] is T4, Alpha-1D adrenergic receptor (Rattus norvegicus) (UniProt P23944).
T4 sequence (whole entry): T1 sequence (P23944 whole entry)
The experiment in a line: Inhibition of (-)-noradrenaline-induced contraction of rat thoracic aorta (Alpha-1D adrenergic receptor). Type of assay: functional, tissue-based. Put shortly: as §1

Assay [8] addresses T5, Alpha-1A adrenergic receptor (Rattus norvegicus, UniProt P43140).
T5 sequence (P43140 whole entry): T3 sequence (whole entry)
The experiment in a line: Antagonistic activity against (-)-noradrenaline-induced contraction of rat prostatic vas deferens (Alpha-1A adrenergic receptor ). The class given is functional, tissue-based. To be noted: read-out: pA2 (converted). Put shortly:
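Rat prostatic vas deferens segments equilibrated 60 min, washed every 15 min, primed twice with 10 µM noradrenaline, then re-equilibrated 60 min. Basal noradrenaline concentration-response curve, then repeat after 30 min antagonist equilibration.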

Assay [9] addresses T3, Alpha-1A adrenergic receptor (Rattus norvegicus). Put plainly: Antagonistic activity against (-)-noradrenaline-induced contraction of rat prostatic vas deferens (Alpha-1A adrenergic receptor). The class given is functional, tissue-based. Put shortly:
as §2

With `COc1cccc(OC)c1OCCNCC1COC(c2ccccc2)(c2ccccc2)O1.O=C(O)C(=O)O` (centres undefined), in assay [1], the Kb was 117 nM. The pKb in assay [2] was determined as 5.89; in assay [3] it was 5.73. Besides, the Selectivity is 11 in assay [4], 0.7 in [5] and 16 in assay [6].

With `O=C(O)C(=O)O.c1ccc(OCCNCC2CO[C@H](c3ccccc3)O2)cc1` (some centres undefined), the pKb in assay [2] amounted to 6.3; in assay [7], 7.09; in assay [3] it was 5.44. Also, the figures for the Selectivity in [4], in [5] and in [6] were 6, 0.1 and 45, respectively.

Consider `COc1ccccc1N1CCN(CCN2C(=O)CC3(CCCC3)CC2=O)CC1`, for which the negative logarithm of the Kb (pKb) worked out at 7.48 in assay [2] and 8.4 in assay [7].

For the molecule `COc1cccc(OC)c1OCCNCC1CO[C@H](c2cccc3ccccc23)O1.O=C(O)C(=O)O` (some centres undefined), the negative-log Kb (pKb) in [2] is 6.38; in assay [7] it was 7.32; in [3], below 5. For the same molecule, the Selectivity in assay [4] was 9; in [5], below 0.04; in [6], above 209.

As for `COc1cccc(OC)c1OCCNCC1COC(c2ccc3ccccc3c2)O1.O=C(O)C(=O)O` (centres undefined), the pKb in [2] is 5.12; in assay [7], 6.65; in assay [3], 5.79. The Selectivity in assay [4] was 33; in assay [5] it was 5; in assay [6], 7.

On to `O=C(O)C(=O)O.c1ccc(OCCNCC2COC3(CCCCC3)O2)cc1` (centres undefined), for which the figures for the pKb in assay [2], in [7] and in assay [3] were 6.2, 6.54 and 5.27, respectively. In addition, the Selectivity came to 2 in assay [4], 0.1 in assay [5] and 19 in [6].

`COc1cccc(OC)c1OCCNCC1COc2ccccc2O1` (centres undefined): the figures for the Kb in [1] and in assay [8] were 2.51 nM and 0.437 nM, respectively.

On to `COc1cccc(OC)c1OCCNCC1CO[C@H](c2ccccc2)O1.O=C(O)C(=O)O` (some centres undefined), for which the figures for the pKb in assay [2], in assay [7] and in assay [9] were 5.7, 6.44 and 6.61, respectively. Further, the Selectivity amounted to 6 in assay [4], 8 in [5] and 0.7 in assay [6].

As to `COc1cccc(OC)c1OCCNCC1CO[C@H](Cc2ccccc2)O1.O=C(O)C(=O)O` (some centres undefined), the results for the pKb in assay [2], in assay [7] and in assay [3] were 5.77, 5.13 and 5.36, respectively. Moreover, the Selectivity was determined as 0.2 in assay [4], 0.4 in [5] and 0.6 in [6].

Take `COc1cccc(OC)c1OCCNCC1CO[C@@H](Cc2ccccc2)O1.O=C(O)C(=O)O` (some centres undefined): the results for the pKb in assay [2], in assay [7] and in [3] were 5.45, 6 and 6.82, respectively. For the same molecule, the Selectivity in [4] amounted to 5; in assay [5], 23; in assay [6] it was 0.2.

Consider `O=C(O)C(=O)O.c1ccc(OCCNCC2CO[C@@H](c3ccccc3)O2)cc1` (some centres undefined), for which the pKb in assay [2] was found to be 6.4; in assay [7], 6.94; in assay [3] it was 6.01. For the same molecule, the values for the Selectivity in assay [4], in [5] and in [6] were 4, 0.4 and 9, respectively.

Take `COc1cccc(OC)c1OCCNCC1CO[C@H](C(c2ccccc2)c2ccccc2)O1.O=C(O)C(=O)O` (some centres undefined): the pKb was 5.51 in assay [2], 7.15 in [7] and 5.6 in [3]. Moreover, the Selectivity stood at 44 in assay [4], 12 in assay [5] and 36 in assay [6].

`COc1cccc(OC)c1OCCNCC1CO[C@@H](c2cccc3ccccc23)O1.O=C(O)C(=O)O` (some centres undefined): the pKb in [2] is 6.38; in assay [7] it was 7.07; in assay [3], 5.69. Also, the Selectivity was found to be 5 in assay [4], 0.2 in assay [5] and 24 in assay [6].

As to `COc1cccc(OC)c1OCCNCC1CO[C@](C)(c2ccccc2)O1.O=C(O)C(=O)O` (some centres undefined), the Kb in [1] was 129 nM. The values for the pKb in assay [2] and in [3] were 5.56 and 5.8, respectively. In addition, the Selectivity stood at 21 in assay [4], 2 in assay [5] and 12 in assay [6].

On to `COc1cccc(OC)c1OCCNCC1CO[C@@H](c2ccccc2)O1.O=C(O)C(=O)O` (some centres undefined), for which the pKb in assay [2] was found to be 6.19; in [7], 6.18; in assay [3], 6.31. In addition, the Selectivity is 1 in [4], 1 in assay [5] and 0.7 in assay [6].

For `COc1cccc(OC)c1OCCNCC1CO[C@@](C)(c2ccccc2)O1.O=C(O)C(=O)O` (some centres undefined), the negative logarithm of the Kb (pKb) in assay [2] was 5.93; in [7] it was 6.69; in [3] it was 5.74. In addition, the Selectivity stood at 7 in assay [4], 0.6 in assay [5] and 11 in assay [6].

Turning to `COc1cccc(OC)c1OCCNCC1CO[C@@H](C(c2ccccc2)c2ccccc2)O1.O=C(O)C(=O)O` (some centres undefined), the pKb in [2] came out at 5.44; in [7] it was 6.88; in [3], 6.77. In addition, the Selectivity is 28 in assay [4], 21 in assay [5] and 1 in [6].

The term pKb denotes −log10 of the Kb, conventionally taken in molar units. Higher therefore signals a low Kb.
